In ChEMBL document CHEMBL4513216, “Probing the Open Global Health Chemical Diversity Library for Multistage-Active Starting Points for Next-Generation Antimalarials” (ACS Infect Dis, 2020):

Assay: Toxicity liver stage against HepG2, at 10uM
Assay type: cell-based
Design: test concentration 10 uM, cell line HepG2-A16-CD81EGFP
Settings: human, HepG2-A16-CD81EGFP cells; read-out: INHIBITION
Procedure, shortened: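 Uninfected HepG2-A16-CD81EGFP cells, 3 × 10^3 per well, 1536-well, plated on prespotted compound at 10 μM final, parasite-free screening media added to match infected plates; puromycin 10 μM positive, DMSO 0.5% negative; run in parallel with 48 h PbLuc assay at 37 °C, 5% CO2; viability by CellTiter-Glo luminescence, normalized to controls.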

SMILES	cytotoxicity at 10 µM
COc1ccc(O[C@H]2COCCN(Cc3c[nH]c4ccccc34)C2)cc1	1.82%
C[C@@H](NC(=O)c1cnccn1)c1c(-c2ccc(F)cc2)noc1C(=O)O	1.02%
Cc1ccn(CCC(=O)NCc2ccco2)n1	5.94%
CN1C[C@H](O)[C@]2(CCN(Cc3ccc(OC(F)(F)F)cc3)C2)S1(=O)=O	-5.57%
COc1ccccc1C(=O)N1CC(=O)N(CC(C)C)CC(O)C1 (stereo not drawn)	4.37%
O=C(Nc1nc2c(s1)CN(S(=O)(=O)C1CC1)CC2)c1cccc(Cl)c1	1.55%
O=c1ccc2c([nH]1)CCN(S(=O)(=O)c1ccc3c(c1)OCCO3)C2	-3.06%
CCOCC(=O)NCc1cc(C2CC2)n(C2CCCC2)n1	-0.165%
C[C@@H]1CN(C(=O)Cc2ccsc2)C[C@]12CCN(CCN(C)C)C2=O	-1.1%
CCN1CCOCC2(CCCN(C(=O)c3cccc(O)c3)C2)C1 (stereo not drawn)	0.14%
Cc1nnc([C@@H]2C[C@H]3CN(C(=O)C4CC4)C[C@H]3O2)[nH]1	19.8%
Cc1cnc(C(=O)N2C[C@H]3CCCC(OCc4cccnc4)[C@H]3C2)cn1 (stereo partly drawn)	3.51%
Cn1cc(C(=O)Nc2ccc3c(c2)CN(C(=O)c2ccco2)CC3)nn1	0.0452%
CCCNC(=O)c1c(-n2cnnn2)sc2c1CCC2	4.05%
Cc1occc1C(=O)N1CCc2ncnc(-c3cnn(C)c3)c2CC1	-4.77%
O=C(C1CCOCC1)N1CCc2ncnc(-c3ccc(F)cc3)c2CC1	-6.28%
COc1nsc2nc(C3CCCN3C(C)=O)ccc12 (stereo not drawn)	6.78%
CNC(=O)CCc1cc(C)nc(C2CCCCN2)n1 (stereo not drawn)	-9.83%
C[C@]1(O)CCN(Cc2nccs2)C[C@@H]1Oc1cccc(F)c1	-0.779%
Cc1cc2cc(C(=O)N[C@@H]3CC[C@@H](N4CCCC4)[C@@H]3O)ccc2o1	-4.72%
CN(C)C(=O)C1(CCCc2ccncc2)CCCN1 (stereo not drawn)	0.59%

SMILES	cytotoxicity at 10 µM
O=C(c1cccc(O)c1)N1CCN(Cc2nnc(C3CCC3)o2)CC1	-8.52%
Cc1cc(CC(=O)N(C)Cc2cccc(OC(C)C)c2)n[nH]1	1.1%
NS(=O)(=O)c1ccc(N2CCN(CCCc3cn[nH]c3)CC2)cc1	-145%
CSc1ccc(NCC(=O)NCC(=O)N2CCCC2)cc1F	2.63%
O=C1NCCCN1Cc1nc(-c2ccc(N3CCCCC3)cc2)no1	3.24%
CNC(=O)c1cccc(NCCOc2ccc(CC#N)cc2)c1C	-0.662%
CNC(=O)c1cccnc1NCc1ccc(-n2cccn2)cc1	14.1%
COCCOCC(=O)NCc1ccc(N(C)C)nc1	8.87%
CSCC(=O)N(Cc1ccccn1)Cc1ccccc1C	7.79%
Cc1c(C(=O)N2CCCSCC2)nnn1-c1ccccc1Cl	8.31%
c1cc(CNCc2ccnc(N3CCOCC3)c2)c2c(c1)OCCCO2	7.82%
CC(=O)N1CCN(CCNS(=O)(=O)c2cc(F)cc(F)c2)CC1	7.24%
CCn1cnnc1CNC(=O)C1COc2ccc(Cl)cc2C1 (stereo not drawn)	-0.845%
Cc1cc(-c2nc(-c3cccc(CN4CCOCC4)c3)no2)no1	-7.33%
O=C(NCCC1CCN(CC(F)(F)F)CC1)C1CCOC1 (stereo not drawn)	5.69%
COCC(O)CN(C)c1ccnc2ccc(Cl)cc12 (stereo not drawn)	-5.93%
NC(=O)N1CCC(C(=O)NC2CCc3nccn3C2)CC1 (stereo not drawn)	-2.09%
Cc1cnn(CCNCc2csc(COc3ccccc3)n2)c1	1.77%
COc1cc(I)c(Cl)cc1C(=O)N(C)C	11%
CC(=O)c1c(F)cccc1NCC(O)C1CC1 (stereo not drawn)	13.4%
N#Cc1ccc(N2CCCN(CC(=O)N3CCC3)CC2)cc1	-8.38%

SMILES	cytotoxicity at 10 µM
CCn1c(CN(C)C(C)CSC)nc2c(F)cccc21 (stereo not drawn)	5.73%
Cc1nn(C)c(C)c1NC(=O)CN1CCCC1c1noc(C2CC2)n1 (stereo not drawn)	-12.1%
Cn1cc(CN2CC[C@@H](O)[C@@H]2Cc2ccccc2)cn1	-71.2%
COCC(Nc1ncnc2sc(C(=O)O)c(C)c12)c1ccnn1C (stereo not drawn)	-18.7%
CN(CC(O)CO)c1nc(-c2cccnc2)nc2c1CCNC2 (stereo not drawn)	-0.0186%
CNC(=O)C1CCN(c2cc(C3CCNCC3)nc(C)n2)C1 (stereo not drawn)	-6.43%
CCn1c(C)nnc1SCCNc1nc(C)nc2ncccc12	0.194%
CCc1nc(C)c(C2CC(=O)Nc3c2c(-c2cccnc2)nn3C)[nH]1 (stereo not drawn)	-8.13%
COc1ccc(NC(=O)Cn2nc(C)c(C)cc2=O)c(OC)c1	-3.62%
Cc1ccccc1S(=O)(=O)N1CCCCC1c1ccn[nH]1 (stereo not drawn)	12.1%
CC(C)C(C(=O)N1CCCN(c2cccnn2)CC1)n1cncn1 (stereo not drawn)	-20.7%
Cc1cnn(CC2CCCCN2Cc2c(C)noc2C)c1 (stereo not drawn)	-11.2%
COc1cc(C)nc(N2CCN(C(=O)COC3CCCC3)CC2)n1	-3.78%
Cc1cc(C(=O)NCc2cccnc2N(C)C)c(C)o1	-9.51%
Cc1cnn(CC2CCCN2Cc2nc3ccccc3c(=O)[nH]2)c1 (stereo not drawn)	-4.82%
Cc1nc(C)n(C2CCCN(C(=O)c3c(C)nn4cccnc34)C2)n1 (stereo not drawn)	-29.2%
Cc1ccc(C(=O)N2CCCC(CNS(C)(=O)=O)C2)o1 (stereo not drawn)	-16%
COc1c(C)cnc(CN(C)C(=O)c2ccccc2O)c1C	-14.3%
CCN1CCN(C2CCN(Cc3nc(-c4ccoc4)no3)CC2)C1=O	-7.39%
CC(Cn1cccn1)NCc1nc(-c2cccc(Cl)c2)no1 (stereo not drawn)	-9.21%
O=C(CN1CCOC(Cn2cccn2)C1)NCc1cccs1 (stereo not drawn)	-6.88%

SMILES	cytotoxicity at 10 µM
Cc1nnc2n1CCN(Cc1csc(Cc3ccccc3)n1)C2	-9.41%
O=C(c1ccc(C(F)(F)F)nc1)N1CCCC(n2cncn2)C1 (stereo not drawn)	-10.6%
COc1ccc(OC)c(CCNC(=O)NC(C)Cn2ccnc2)c1 (stereo not drawn)	-1.06%
Cc1cnn(CCNCC(O)COc2ccc(C#N)cc2)c1 (stereo not drawn)	-11.9%
CCCc1nc(CN2CCCC2Cn2cncn2)cs1 (stereo not drawn)	-9.39%
CC(C)C(=O)N1CCN(C(=O)CCc2nnc(-c3ccccc3)o2)CC1	-4.66%
CCc1nnc(CNCC2CCN(CC(O)c3ccccc3)CC2)o1 (stereo not drawn)	-1.49%
O=C(CCc1ccc(Br)cc1F)NS(=O)(=O)c1ccc2c(c1)OCCO2	2.48%
CCc1nccn1C1CCCN(C(=O)c2cn3cccnc3n2)C1 (stereo not drawn)	92.6%
CC(C)OCCN(C)C(C)c1cccc(S(N)(=O)=O)c1 (stereo not drawn)	-8.6%
Cc1ccsc1CN(C)Cc1nc2c(cnn2C)c(=O)[nH]1	-0.575%
CN(CC(=O)NC(Cc1ccsc1)c1cccnc1)Cc1ccccn1 (stereo not drawn)	3.9%
CCn1ncc2c1C(COCC1CC1)CN(C(=O)c1ccncn1)C2 (stereo not drawn)	-74.8%
COCC(=O)N1CCC2(CC1)COCCN2Cc1ccc(F)cc1	-73.4%
O=C(Cc1cccc(F)c1)N1CCn2cc(Cn3cccn3)nc2C1	-84.3%
O=C(NCc1cn2c(n1)CN(Cc1cccnc1)CC2)C1CCC1	6.76%
COc1ccccc1C(=O)N1CCCC1c1ncc2c(n1)CCNC2 (stereo not drawn)	-12.3%
CN(C)c1ncc(-c2cc(C(=O)NCCO)n(CC3CC3)c2)cn1	-3.53%
CS(=O)(=O)N1CCC[C@]2(C[C@@H](Oc3ncccc3F)CO2)C1	4.09%
NCc1ccc(Oc2ccc(F)c(F)c2)cc1C(F)(F)F	-0.587%
